We go through 1 molecule from ChEMBL document CHEMBL4393678, “Novel Tetrahydroquinazolinamines as Selective Histamine 3 Receptor Antagonists for the Treatment of Obesity” (J Med Chem, 2019).

One series concerns the target Histamine H2 receptor (Homo sapiens, UniProt P25021). As to the kind of experiment: Agonist activity at recombinant human Gs-coupled H2 receptor expressed in HEK293T cells assessed as inhibition of forskolin-stimulated cAMP accumulation at 10 uM preincubated for 10 to 15 followed by forskolin-stimulation by Glo-sensor assay relative to control. Further details: scale not given: the % may be the effect or the level left. It is filed as functional, cell-based. A digest of the protocol: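 HEK293T cells were transiently co-transfected with GloSensor-22F cAMP plasmid and human H2R plasmid, then held 15–18 h at 37 °C in 5% CO2. Cells were loaded with sodium luciferin (1 mg/ml) for 90 min. Agonist mode used 10 µM compound, with luminescence read directly after 10–15 min. Screening was in triplicate, scored as ≥50% change versus control.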

Series [1] addresses D(1A) dopamine receptor (Homo sapiens) (UniProt P21728). The series is described as follows: Antagonist activity at Gs-coupled D1 receptor (unknown origin) expressed in HEK293T cells assessed as reduction in histamine-induced inhibition of forskolin-stimulated cAMP accumulation preincubated for 10 to 15 followed by histamine addition for 10 mins and subsequent forskolin-stimulation by Glo-sensor assay. It is filed as functional, cell-based.

Series [2] has as its target T1, D(4) dopamine receptor (Homo sapiens) (UniProt P21917).
T1 sequence (whole entry): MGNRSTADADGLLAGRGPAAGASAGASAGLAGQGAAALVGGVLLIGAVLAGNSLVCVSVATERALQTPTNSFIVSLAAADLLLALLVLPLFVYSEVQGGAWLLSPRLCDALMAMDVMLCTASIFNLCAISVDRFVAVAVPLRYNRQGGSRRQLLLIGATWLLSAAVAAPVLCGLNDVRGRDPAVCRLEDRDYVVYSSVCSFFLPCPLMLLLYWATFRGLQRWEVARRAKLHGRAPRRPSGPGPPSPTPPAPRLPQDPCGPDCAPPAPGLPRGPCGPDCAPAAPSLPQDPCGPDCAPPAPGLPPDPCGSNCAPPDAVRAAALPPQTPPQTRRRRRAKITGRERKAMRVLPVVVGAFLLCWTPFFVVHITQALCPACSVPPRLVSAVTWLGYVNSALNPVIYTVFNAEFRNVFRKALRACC
As to the kind of experiment: Agonist activity at D4 receptor (unknown origin).

Series [3] addresses T2, Muscarinic acetylcholine receptor M5 (Homo sapiens) (UniProt P08912).
T2 sequence (whole entry): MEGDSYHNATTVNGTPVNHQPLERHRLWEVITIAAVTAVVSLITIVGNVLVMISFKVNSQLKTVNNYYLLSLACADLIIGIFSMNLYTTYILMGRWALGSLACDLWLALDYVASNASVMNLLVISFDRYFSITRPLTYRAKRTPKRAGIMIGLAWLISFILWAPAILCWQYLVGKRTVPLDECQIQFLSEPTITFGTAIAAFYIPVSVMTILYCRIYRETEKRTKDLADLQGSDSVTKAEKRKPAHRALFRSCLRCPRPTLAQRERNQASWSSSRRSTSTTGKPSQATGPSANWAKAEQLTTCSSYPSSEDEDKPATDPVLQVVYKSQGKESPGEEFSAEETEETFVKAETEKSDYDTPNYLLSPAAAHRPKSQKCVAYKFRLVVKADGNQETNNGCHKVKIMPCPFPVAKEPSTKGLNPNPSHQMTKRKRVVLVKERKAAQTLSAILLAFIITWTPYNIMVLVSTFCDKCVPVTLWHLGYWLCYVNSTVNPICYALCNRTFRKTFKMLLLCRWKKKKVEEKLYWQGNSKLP
As to the kind of experiment: Antagonist activity at M5R (unknown origin) expressed in HEK293 cells harboring luc2P/NFAT-RE plasmid at 10 uM after 6 to 8 hrs by luciferase reporter gene assay. Type of series: cell-based. The gist of the method: (§1)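 NFAT-RE luciferase assay in HEK293T cells transiently co-transfected with luc2P/NFAT-RE plasmid and receptor plasmid. Cells plated in DMEM and incubated overnight at 37 °C, 5% CO₂. Compounds and reference ligands applied for 6-8 h. Luciferase read after adding Bright-Glo substrate (1 mg/ml final).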

The nature of series [4]: Cmax in C57BL/6J mouse brain at 20 mg/kg, po by LC-MS/MS analysis. It is filed as ADME, organism-based. Set-up: dose 20 mg/kg, route oral. Particulars: in vivo. The gist of the method:
(§2)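 Male C57BL/6J mice (6-8 weeks, 20 ± 5 g) fasted overnight (12-16 h) got a single 20 mg/kg oral dose as 2.5 mg/mL suspension in 1% w/v gum acacia; n=5 per time point. Serum and brain (PBS homogenate 1:6 w/v) sampled up to 24 h. Parent and demethylated metabolite quantified by LC-MS/MS after liquid-liquid extraction (C18, MRM, phenacetin internal standard; linear 0.25-200 ng/mL). Two-compartment open model fit.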

The nature of series [5]: Half life in C57BL/6J mouse brain assessed as 4-(2-Amino-8-methyl-5,6,7,8-tetrahydroquinazolin-4-yl)phenol level at 20 mg/kg, po by LC-MS/MS analysis. Type of series: ADME, organism-based. Particulars: in vivo. The gist of the method: as §2
Series [6] concerns Mus musculus. The series is described as follows: Anti-obesity activity in 16 hrs fasted db/db-induced obese C57BL/6J mouse model assessed as reduction in fasting blood glucose level at 20 mg/kg, po measured after 4 weeks. Type of series: functional, organism-based.
In series [7] the test system is Mus musculus. As to the kind of experiment: Anti-obesity activity in high fat diet-induced obese C57BL/6J mouse model assessed as change in blood total cholesterol level at 10 to 20 mg/kg, po measured after 6 weeks. Type of series: functional, organism-based. The gist of the method:
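At the end of treatment (six weeks HFD, four weeks db/db), mice euthanized with avertin 350 mg/kg. Blood taken by cardiac puncture into 3.8% sodium citrate. Plasma separated at 4000 rpm and stored at -80 °C. TG, TC, HDLc and LDLc measured on a bio-analyzer.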

Series [8] deals with T3, 5-hydroxytryptamine receptor 2C (Homo sapiens) (UniProt P28335).
T3 sequence (whole entry): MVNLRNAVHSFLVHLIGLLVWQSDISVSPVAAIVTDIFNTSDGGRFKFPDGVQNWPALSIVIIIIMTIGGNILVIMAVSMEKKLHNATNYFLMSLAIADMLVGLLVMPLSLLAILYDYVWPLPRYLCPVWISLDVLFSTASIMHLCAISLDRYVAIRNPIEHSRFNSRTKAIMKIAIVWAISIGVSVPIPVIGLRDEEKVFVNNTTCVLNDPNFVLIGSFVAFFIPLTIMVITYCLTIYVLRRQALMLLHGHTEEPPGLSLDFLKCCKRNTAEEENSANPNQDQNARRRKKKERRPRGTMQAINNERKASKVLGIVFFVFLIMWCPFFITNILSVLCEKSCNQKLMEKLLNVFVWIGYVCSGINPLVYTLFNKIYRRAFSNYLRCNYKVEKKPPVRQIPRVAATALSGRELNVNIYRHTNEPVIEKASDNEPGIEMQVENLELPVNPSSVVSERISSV
As to the kind of experiment: Agonist activity at 5HT2CR (unknown origin) expressed in HEK293 cells harboring luc2P/NFAT-RE plasmid at 10 uM after 6 to 8 hrs by luciferase reporter gene assay. It is filed as cell-based. A digest of the protocol:
as §1

Series [9] addresses T3, 5-hydroxytryptamine receptor 2C (Homo sapiens). As to the kind of experiment: Antagonist activity at 5HT2CR (unknown origin) expressed in HEK293 cells harboring luc2P/NFAT-RE plasmid at 10 uM after 6 to 8 hrs by luciferase reporter gene assay. It is filed as cell-based. The gist of the method:
as §1

Calls of active or inactive are those of the source. No cut-off for these calls is given here.

Sequence of D(1A) dopamine receptor (Homo sapiens) (P21728 whole entry): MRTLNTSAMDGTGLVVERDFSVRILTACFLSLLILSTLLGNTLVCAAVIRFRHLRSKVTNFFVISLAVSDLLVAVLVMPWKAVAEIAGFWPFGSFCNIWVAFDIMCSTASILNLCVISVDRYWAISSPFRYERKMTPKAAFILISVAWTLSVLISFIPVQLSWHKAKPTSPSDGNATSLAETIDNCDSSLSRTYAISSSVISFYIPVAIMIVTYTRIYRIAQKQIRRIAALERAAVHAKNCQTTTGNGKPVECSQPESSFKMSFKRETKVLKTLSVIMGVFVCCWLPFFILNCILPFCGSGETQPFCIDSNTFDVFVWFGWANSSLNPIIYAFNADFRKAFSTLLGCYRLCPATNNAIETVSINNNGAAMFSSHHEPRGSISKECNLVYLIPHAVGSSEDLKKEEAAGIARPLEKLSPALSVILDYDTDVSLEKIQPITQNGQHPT
Sequence of Histamine H2 receptor (P25021 whole entry): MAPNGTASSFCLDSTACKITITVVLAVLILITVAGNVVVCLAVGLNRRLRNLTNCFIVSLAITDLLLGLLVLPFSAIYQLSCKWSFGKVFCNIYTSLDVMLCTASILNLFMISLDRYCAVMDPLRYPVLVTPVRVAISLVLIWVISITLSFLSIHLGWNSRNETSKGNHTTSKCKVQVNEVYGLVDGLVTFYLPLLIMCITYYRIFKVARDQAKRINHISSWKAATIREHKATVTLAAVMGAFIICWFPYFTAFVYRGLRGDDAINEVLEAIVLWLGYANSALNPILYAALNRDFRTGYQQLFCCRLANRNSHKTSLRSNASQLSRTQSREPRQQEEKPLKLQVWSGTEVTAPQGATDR

For `COc1ccc(-c2nc(N)nc3c2CCCC3C)cc1` (racemic), the Activity on Histamine H2 receptor is below 50%. Besides, the inhibition entry in series [1], in series [3], in series [8] and in series [9] was “inactive” throughout. Further, the outcome (in series [2]; with Mus musculus [7]) was inactive. In series [4], this molecule gave a Cmax of 323 ng/g. Further, the t1/2 in [5] turned out to be 1.2 h. For the same molecule, in the series with Mus musculus [6], the result was Active.
